From ChEMBL document CHEMBL1137803, “A novel anti-HIV macrocyclic peptide from Palicourea condensata” (J Nat Prod, 2001)
Where a SMILES comes first, the peptide text is derived from it. Bridges are numbered along the chain shown (N, C = ends).

Columns and labels:
[1] = system: CEM-SS; assay: Cytotoxicity against human CEM-SS cells by XTT assay; assay type: cell-based
[2] = system: Human immunodeficiency virus 1; assay: Antiviral activity against HIV1 RF infected in human CEM-SS cells assessed as inhibition of virus induced cytopathic effect by XTT assay; assay type: functional, organism-based; conditions: Human immunodeficiency virus 1, RF
Outline: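 HIV-1RF infection of CEM-SS, a human T-lymphoblastoid cell line, in vitro; inhibition of virus-induced cytopathic effects read out and reported as EC50 in µM.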

CC[C@H](C)[C@@H]1NC(=O)[C@H](C(C)C)NC(=O)[C@H](CCCNC(=N)N)NC(=O)[C@@H]2CSSC[C@@H]3NC(=O)[C@H]([C@@H](C)O)NC(=O)[C@@H]4CSSC[C@H](NC(=O)[C@H](Cc5ccccc5)NC(=O)[C@H]([C@@H](C)O)NC(=O)[C@@H]5CCCN5C(=O)[C@H](CC(=O)O)NC(=O)CNC(=O)[C@H](CC(N)=O)NC(=O)[C@H](CCCNC(=N)N)NC(=O)[C@H](CCCCN)NC(=O)[C@H](CSSC[C@H](NC(=O)[C@H](C(C)C)NC(=O)[C@@H]5CCCN5C1=O)C(=O)N[C@@H]([C@@H](C)O)C(=O)N[C@@H](Cc1ccc(O)cc1)C(=O)N[C@@H](CO)C(=O)N[C@@H](C)C(=O)N[C@@H](C)C(=O)N[C@@H](CC(C)C)C(=O)NCC(=O)N4)NC(=O)[C@H](CC(C)C)NC(=O)CNC(=O)[C@H](CC(=O)O)NC(=O)[C@H](CO)NC(=O)[C@H](CCCNC(=N)N)NC(=O)[C@H](CC(=O)O)NC(=O)[C@H](CC(=O)O)NC3=O)C(=O)NCC(=O)N[C@@H](CCC(=O)O)C(=O)N[C@@H]([C@@H](C)O)C(=O)N2 [PALICOUREIN] (cyclo(AALGCTCDDRSDGLCKRNGDPTFCGETCRVIPVCTYS); disulfide 5-24, 7-28, 15-34)
IC50 [1]: 1500 nM | EC50 [2]: 100 nM
